An excerpt weighted towards active compounds, which were near 4.4% of everything screened.
HIF act = HIF pathway transcriptional activators, primary screen, cell-based, U2OS HRE-luciferase, luminescence; U2OS HRE-luciferase reporter; normalized: DMSO 0%, desferrioxamine 100%; activation, % at 7.5 µM (by protocol); 300,000 tested, 0.32% active;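 active means mean activation of at least 10% of the iron chelator positive control signal, with at least half of replicates also reaching 10%; inconclusive means mean and replicate majority disagree about reaching 10%; inactive means mean and most replicates under 10%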
Calb FLC = C. albicans growth inhibition with fluconazole, primary screen, CaCi-2 strain, Alamar Blue fluorescence; 300,000 tested, 0.57% active; growth inhibition, % (no concentration beside the values); C. albicans CaCi-2 (fluconazole-resistant clinical isolate) + fluconazole, 48 h;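 active means growth inhibition above about 58% in most replicates, limit read from the data, passing the limit was not always enough; inconclusive means exactly half the replicates above a set limit; inactive means most replicates below a set limit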;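 further: all wells also contain fluconazole at 8 µg/ml as a sub-toxic cotreatment; 0% = median of DMSO wells and 100% = median of geldanamycin control wells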
HSF1 inhib = HSF1 inhibitors in luciferase reporter cells, primary screen, cell-based, NIH3T3, luminescence; NIH3T3-HGL HSE-luciferase, MG132-induced, luminescence 8 h; active compounds read low; activity change, negative = inhibition, % at 7.5 µM (by protocol); 300,000 tested, 0.77% active;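 active means more than half of replicate wells show activity change below -50%, luminescence cut by over half; inconclusive means some wells, but at most half, below -50%; inactive means no replicate well below -50%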;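 further: luciferase reports HSF-1 transcriptional activity via heat shock element; 0% = median of DMSO wells and -100% = zero luminescence signal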
HSF1 activator = HSF-1 activators, primary screen, NIH3T3-HGL cells, MG132 stress, luminescence, single point | NIH3T3-HGL HSF-1 luciferase reporter, 8 h; 100% = twice DMSO control signal | activation, % at 9 µM | 300,000 tested, 1.7% active | AID 504408, 2011;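 active means mean replicate activation of at least 50% with a set share of replicates each reaching 50%; inconclusive means only one of those two conditions met; inactive means mean below 50% and too few replicates reaching it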;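 further: 0% = median of the neutral control wells and 100% = twice that signal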
T cruzi repl = inhibitors of intracellular T. cruzi growth, primary screen, luminescence, NIH3T3 host cells; T. cruzi beta-gal in NIH3T3, 90 h; inhibition, % (test concentration not listed); AID 1885, 2009; 300,000 tested, 1.4% active;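 active means mean inhibition across valid replicates above about 55%, limit read from the data; inconclusive means mean below that limit but half or more replicates reach it; inactive means mean below it, under half of replicates reach it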;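 further: signal also drops with host cell toxicity which is not excluded here; 0% = plate median of DMSO wells and 100% = zero luminescence signal; higher percent means less beta-gal luminescence so fewer parasites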
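assay system = mouse NIH/3T3 fibroblasts infected with β-gal-expressing T. cruzi Tulahuen C4 | input = 5,000 NIH/3T3 host cells per well | buffer or medium = DMEM plus 2% FBS | timing = 3 h host attachment, then at least 90 h co-culture | measured by = GalScreen luminescence, 60 min | evaluation = luminescence reflecting intracellular parasite burden, expressed as percent inhibition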
Starred values were filed as active, the others as inactive; u = inconclusive; x = no result given.

SMILES	HIF act	Calb FLC	HSF1 inhib	HSF1 activator	T cruzi repl
O=C(Nc1ccc(S(=O)(=O)N2CCOCC2)cc1)c1ccco1	-0.5	-6.3	-5.5	8.2	-2.8
N#Cc1ccc(C(=O)Nc2cccc3ccccc23)c(F)c1	-0.1	-3.8	8.5	9.5	-2.7
O=C(c1ccco1)N1N=C(c2cccs2)CC1c1cc([N+](=O)[O-])ccc1O (stereo not given)	-0.2	49.5	-3.5	0.8	-1.4
O=S(=O)(Nc1ccon1)c1ccc(Br)s1	-0.1	-2.2	2.2	-3.3	-8.3
COc1ccc(C(C(=O)NC2CCCCC2)N(C(=O)CCCC(=O)Nc2ccccn2)c2ccc3c(c2)OCCO3)cc1 (stereo not given)	0.0	2.7	-2.8	-11.0	3.0
O=C(OC1CCOC1=O)c1cc(Cl)ccc1[N+](=O)[O-] (stereo not given)	-12.9	3.8	19.4	58.3*	-5.9
Cc1cccc(N2CCN(C(=O)CCCn3c(=S)[nH]c4cc5c(cc4c3=O)OCO5)CC2)c1C	0.0	-4.1	3.1	9.1	57.3*
COc1ccc(NC(=O)C(Cl)=C(Cl)Cl)cn1	0.5	57.0	-10.4	-14.5	-7.8
COc1cccc(-c2nc(N3CCN(c4ccccc4)CC3)c3ccccc3n2)c1O	0.9	0.3	35.2	65.8*	22.0
O=C(Nc1ccccc1)c1ccc(NC(=O)C2CC2)cc1	4.0	-10.9	27.5	54.0*	8.7
CC1CCc2nc3ccc(S(=O)(=O)N4CCC(C(=O)N5CCCCCC5)CC4)cc3c(C(=O)O)c2C1 (stereo not given)	-0.5	5.9	5.6	47.7	-8.4
CC1CCN(C(=O)CSc2nc3c(cnn3-c3ccc(Cl)cc3)c(=O)[nH]2)CC1	0.1	15.0	-85.8*	-89.1	3.1
COc1ccc(-c2cc(C(=O)Nc3ccccc3F)on2)cc1	-14.5	4.3	34.7	54.0*	-3.0
O=C(NCCC1CCCCN1S(=O)(=O)c1cccs1)C(=O)NCc1ccccc1 (stereo not given)	1.1	8.9	-3.9	-9.0	13.7
CC(=O)CSc1nc2ccc(Nc3nc(N4CCOCC4)nc(N4CCOCC4)n3)cc2s1	-0.2	5.4	-7.0	-1.9	51.6
Nn1c(SCc2cccc(C(F)(F)F)c2)nnc1-c1ccco1	0.6	-4.0	4.3	26.6	5.6
c1cncc(-c2nc(NCc3ccc4c(c3)OCO4)c3ccccc3n2)c1	0.0	4.1	9.7	26.3	68.7*
CC(=O)Nc1ccc(N2CC(C)(C)C2=O)cc1	-0.1	71.7*	-7.5	3.5	-5.1
CN(C)/C=C1/C(=O)N(c2ccc([N+](=O)[O-])cc2)N=C1c1ccccc1	2.1	6.8	35.4	55.9*	-6.0
CCN(Cc1ccccc1)S(=O)(=O)c1ccc(S(=O)(=O)N(Cc2ccccn2)Cc2ccco2)cc1	0.1	-0.6	7.0	-10.1	20.5
O=C(/C=C/c1ccco1)NC(=S)Nc1nc(-c2ccc(Cl)cc2)cs1	0.7	-3.1	22.4	63.3*	-5.2
O=C(NC1=NCCS1)C1COc2ccccc2O1 (stereo not given)	-2.5	-4.9	-50.8*	-59.1	9.5
CCOC(=O)C1CCCN(C(=O)c2ccc3nc(-c4ccccc4)c(-c4ccccc4)nc3c2)C1 (stereo not given)	16.7*	38.2	-6.8	4.9	8.9
Clc1cccc(CNc2nc(-c3cccnc3)nc3ccccc23)c1	1.1	-8.0	7.2	23.3	62.7*
COc1nc(OC)nc(N2CCC(NC(=O)C(Cc3cccc(OC)c3OC)NC(C)=O)CC2)n1 (stereo not given)	0.3	2.8	-2.1	-5.1	10.2
SMILES	HIF act	Calb FLC	HSF1 inhib	HSF1 activator	T cruzi repl
COc1ccc(CCC(=O)OCC(=O)Nc2c(C)nn(-c3ccccc3)c2C)cc1	0.2	0.4	3.1	15.6	5.3
CCOC(=O)C1(CCOc2ccccc2)CCN(Cc2ccc3nonc3c2)CC1	-1.5	-3.7	-4.5	-18.7	66.9*
CCOC(=O)C1=C(c2ccccc2)NC(=O)NC1c1cc(Br)c(O)c(OC)c1 (stereo not given)	-1.1	-12.7	31.7	78.6*	10.4
CCn1ncc(NC(=S)NCCc2ccc(OC)c(OC)c2)c1C(N)=O	x	18.9	x	x	x
Cc1ccnc(NC(=O)CNC(=O)C23CC4CC(CC(C4)C2)C3)c1	0.9	-12.7	-2.7	-16.0	-1.0
COc1ccc(CN(C(C)=O)c2ccccc2C(=O)O)cc1	-0.2	4.3	-5.7	-4.4	-13.9
CCOc1ccc(CCNC(=O)CSc2ncn[nH]2)cc1OCC	-0.8	-10.9	-6.4	-20.0	-13.8
CC(=O)Nc1ccc(S(=O)(=O)Nc2nc3ccccc3nc2Nc2cccc(O)c2)cc1	0.1	6.6	-2.3	8.2	-4.3
Oc1ccc(CN2CCCc3ccccc32)c2cccnc12	-0.1	2.9	-68.6*	-70.3	-6.7
Cc1cccc(CN2CCc3c([nH]c4ccccc34)C2)c1	0.8	-6.2	-6.1	-8.0	16.3
COCC1CCCCN1C(=O)c1ccc2oc(CCc3ccccc3)nc2c1 (stereo not given)	1.9	9.4	15.7	31.8	1.8
CC(NCc1cc(Br)ccc1OCC(=O)NCc1ccccc1)c1ccccc1 (stereo not given)	-2.0	u	10.3	17.5	60.5*
CCCCOc1ccccc1C(=O)NNC(=S)NC(=O)c1ccccc1[N+](=O)[O-]	-0.8	102.5*	-1.3	2.2	27.0
COc1ccc(-c2ccc3nnc(SCC(=O)N4CCCC4)n3n2)cc1	-11.6	2.6	-4.7	12.6	3.0
COc1ccc(N2CCN(C(=O)C(Cc3ccccc3)n3cccc3)CC2)cc1 (stereo not given)	-0.2	-1.5	1.6	-11.1	-8.6
CCCNc1nc(-c2cc(C(=O)Nc3ccccc3)on2)cc(C(C)C)n1	-0.1	-6.0	-2.2	0.3	23.2
CCCOc1ccc(N2C(=O)CC(SC(=NC)Nc3ccc(F)cc3)C2=O)cc1 (stereo not given)	0.0	-7.0	-7.7	-21.6	20.9
CC(C)[C@H](N)C(=O)NC[C@H]1CC[C@H](C(=O)N[C@@H](Cc2ccccc2)C(=O)O)CC1	-1.4	-5.1	-63.0*	-69.3	1.4
OCCC1CN(Cc2ccccc2O)CCN1CCCc1ccccc1 (stereo not given)	-0.8	-0.7	-12.6	-4.7	16.0
CC(NC(=O)c1ccco1)c1nc(-c2ccccc2)no1 (stereo not given)	-0.3	-7.3	-2.3	-0.6	-10.1
O=CN1Cc2ccccc2-c2ccccc2C1	-10.2	0.4	-3.4	10.9	0.0
c1ccc(CN2CCC(Nc3nc(-c4cccnc4)nc4ccccc34)CC2)cc1	0.3	-3.4	6.5	25.3	58.7*
O=C1[C@H]2[C@@H](c3ccc(Cl)cc3)N3C(=O)N(c4cccc(F)c4)C(=O)[C@@]3(Cc3ccc(Cl)cc3)[C@H]2C(=O)N1C1CCCCC1	-0.7	0.8	1.2	20.4	60.6*

Screening data deposited in PubChem by Broad Institute.
